Source: paper PMC6304448 (Heliyon, 2018)
≈ marks a conversion by molar mass, not a printed value.

How the values were obtained:
Type in all cases: cell-based
[1] = system: Leishmania donovani promastigotes; test: Antileishmanial assay; conditions: 72 h; for IC50: read-out: antileishmanial activity IC50; for IC90: read-out: antileishmanial activity IC90
Method in brief: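 Leishmania donovani promastigote or axenic amastigote cultures at 2 × 10⁶ cells/ml were exposed to test compound and incubated at 26 °C for 72 hours. Growth was read by AlamarBlue. Pentamidine and amphotericin B served as positive controls. IC₅₀ and IC₉₀ were computed from dose-response curves.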

[2] = system: chloroquine sensitive (D6, Sierra Leone) strain of Plasmodium falciparum; test: Antimalarial assay; conditions: D6, 72 h, read-out: antimalarial activity IC50
Method in brief: (§1)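 Test compound was dissolved in DMSO (2 mg/ml stock) and serially diluted. It was then added to P. falciparum culture (2% parasitemia, 2% hematocrit) in RPMI 1640 with 10% human serum and 60 μg/mL amikacin. Plates were held under 90% N₂/5% O₂/5% CO₂ at 37 °C for 72 hours. Parasite LDH was assayed with Malstat reagent for 30 min, then NBT/PES for 1 h in the dark. The reaction was stopped with 5% acetic acid and read at 650 nm. Chloroquine and artemisinin were positive controls and DMSO (0.25%) the negative control. IC₅₀ came from percent growth versus concentration curves.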

[3] = system: chloroquine resistant (W2, Indo China) strain of Plasmodium falciparum; test: Antimalarial assay; conditions: W2, 72 h, read-out: antimalarial activity IC50
Method in brief: as §1

[4] = In-vitro cytotoxicity assay; conditions: African green monkey, VERO cells (mammalian kidney fibroblasts, ATCC)
Method in brief: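 VERO cells were seeded at 25,000 cells/well and incubated for 24 h. Test compound was added at a range of concentrations and incubated a further 48 h. Viable cells were quantified by a modified Neutral Red uptake method. Doxorubicin was the positive control and DMSO the negative control. IC₅₀ was derived from dose-response curves.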

Question: Which IC50 [1] does the source give for `O=C1CC(O)C2c3c(ccc(O)c31)-c1ccc(O)c3c1C2(O)C(O)CC3=O` (stereo not shown) [Compound 2, 3,6,6a,7,10-pentahydroxy-4,9-dioxo-4,5,6,6a,6b,7,8,9-octahydroperylene] here?
Answer: 4.4 µg/mL (≈ 11.9 µM)

Question: What about the IC90 [1] of the same molecule?
Answer: 9.54 µg/mL (≈ 25.9 µM)

Question: What about the IC50 [2] of the same molecule?
Answer: 4.24 µg/mL (≈ 11.5 µM)

Question: And the IC50 [3]?
Answer: 3.65 µg/mL (≈ 9.91 µM)

Question: What about the IC50 at 48 h [4] of the same molecule?
Answer: 3.59 µg/mL (≈ 9.75 µM)

Question: With `O=C1CC(O)C2(O)c3c(ccc(O)c31)-c1ccc(O)c3c1C2C1OC1C3O` (stereo not shown) [Compound 1, 3,6,6a,9,10-pentahydroxy-7,8-epoxy-4-oxo-4,5,6,6a,6b,7,8,9-octahydroperylene] as the molecule, how does the IC50 [1] read?
Answer: 2.55 µg/mL (≈ 6.92 µM)

Question: What about the IC90 [1] of the same molecule?
Answer: 8.28 µg/mL (≈ 22.5 µM)
